ChEMBL document CHEMBL5149984, “Discovery of HN37 as a Potent and Chemically Stable Antiepileptic Drug Candidate” (J Med Chem, 2021)
pEC50, pIC50: −log10 of the molar value.

Legend:
[1] = Metabolic stability in mouse liver microsomes assessed as intrinsic clearance; type: ADME, Microsome; conditions: read-out: CLH
Mus musculus [2] = organism: Mus musculus; assay: Anticonvulsant activity in Kunming mouse assessed as reduction in MES-induced seizure after 1 hr; type: functional
In short: (§1)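 MES test in male KM mice. Compounds freshly suspended in 0.5% CMC-Na and given by gavage at 20 mL/kg; 160 V stimulus through ear clips. Protection scored as absence of hindlimb tonic extension; time course at 0.25, 0.5, 1 and 2 h, otherwise tested at 1 h. ED50 from dose−response by nonlinear regression; Fisher's exact test versus vehicle.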

[3] = Metabolic stability in dog liver microsomes assessed as half life; type: ADME, Canis lupus familiaris, Microsome
[4] = target: Potassium voltage-gated channel subfamily KQT member 2 (Rattus norvegicus) (UniProt O88943); assay: Agonist activity at rat Kv7.2 channel expressed in CHO cells assessed as amplitude change of outward current at 10 uM by whole cell patch clamp based electrophysiological method; conditions: filed as agonist
Potassium voltage-gated channel subfamily KQT member 2 (Rattus norvegicus), sequence (O88943 whole entry, the tested form may be a part): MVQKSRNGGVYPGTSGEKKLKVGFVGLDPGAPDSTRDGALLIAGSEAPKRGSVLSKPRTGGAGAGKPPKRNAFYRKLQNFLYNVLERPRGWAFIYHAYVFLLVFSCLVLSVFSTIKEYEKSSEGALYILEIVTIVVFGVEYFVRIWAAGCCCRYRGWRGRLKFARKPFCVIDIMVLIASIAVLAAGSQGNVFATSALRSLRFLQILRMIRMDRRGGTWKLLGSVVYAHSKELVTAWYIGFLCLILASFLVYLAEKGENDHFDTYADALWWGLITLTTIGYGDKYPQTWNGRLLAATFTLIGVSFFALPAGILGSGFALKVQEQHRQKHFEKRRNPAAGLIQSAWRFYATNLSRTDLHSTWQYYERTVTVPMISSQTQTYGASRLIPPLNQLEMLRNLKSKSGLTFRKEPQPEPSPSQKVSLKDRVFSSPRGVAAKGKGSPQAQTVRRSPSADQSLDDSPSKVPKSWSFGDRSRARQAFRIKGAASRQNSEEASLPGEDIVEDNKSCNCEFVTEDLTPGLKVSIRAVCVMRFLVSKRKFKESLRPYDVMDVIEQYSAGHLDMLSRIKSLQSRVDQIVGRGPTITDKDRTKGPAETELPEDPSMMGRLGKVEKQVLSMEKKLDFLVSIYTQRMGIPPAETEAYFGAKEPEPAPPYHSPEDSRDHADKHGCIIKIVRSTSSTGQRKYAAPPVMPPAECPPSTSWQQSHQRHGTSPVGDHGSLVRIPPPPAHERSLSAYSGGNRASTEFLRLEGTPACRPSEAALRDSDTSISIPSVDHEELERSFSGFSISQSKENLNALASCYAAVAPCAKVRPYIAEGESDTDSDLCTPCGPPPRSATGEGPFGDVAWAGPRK
In short: (§2)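 Rat KCNQ2 cotransfected with EGFP plasmid by Lipofectamine 3000 into CHO cells (DMEM/F12, 10% FBS; split 24 h before transfection). Whole-cell recording at room temperature. Pipette: 145 mM KCl, 1 mM MgCl2, 5 mM EGTA, 10 mM HEPES, 5 mM MgATP, pH 7.3. Bath, constantly perfused: 140 mM NaCl, 5 mM KCl, 2 mM CaCl2, 1.5 mM MgCl2, 10 mM glucose, 10 mM HEPES, pH 7.4. Signals filtered at 1 kHz. Compound at 10 μM. I/I0 is outward current amplitude with over without compound. ΔV1/2 is the shift in V1/2 from Boltzmann fits of activation curves. Mean ± SEM.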

Mus musculus [5] = assay: Anticonvulsant activity in po dosed MES induced Kunming mouse model of seizure; type: functional; in short: as §1
[6] = AUC(0 to t) in Sprague-Dawley rat blood at 6 mg/kg, po measured upto 24 hrs by LC-MS/MS method; type: ADME, organism-based; design: time < 24 hrs, dose 6 mg/kg, route po
In short: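 Separate experiment in male SD rats given 6 mg/kg orally; blood and brain concentrations measured concurrently. Samples extracted with acetonitrile (brain homogenized in 10 volumes acetonitrile and sonicated) and analysed by LC−MS/MS; AUC0−t by trapezoidal method.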

[7] = Half life in Sprague-Dawley rat at 2 mg/kg, po measured upto 24 hrs by LC-MS/MS method; type: ADME, organism-based; conditions: in vivo
In short: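 Male SD rats (180−220 g) given single oral doses of 2, 6 and 20 mg/kg; handled as in the mouse PK study (fasted 12 h before and 2 h after dosing, 5% DMSO/5% Tween 80/90% saline formulation). In a separate 6 mg/kg p.o. set, blood and brain were sampled together. Plasma and brain levels by LC−MS/MS.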

[8] = target: Potassium voltage-gated channel subfamily KQT member 2 (Rattus norvegicus) (UniProt O88943); assay: Agonist activity at rat Kv7.2 channel expressed in CHO cells assessed as shift of half voltage of maximal activation at 10 uM by whole cell patch clamp based electrophysiological method; conditions: filed as agonist; in short: as §2
Cytochrome P450 2D6 = Cytochrome P450 2D6 (Homo sapiens, UniProt P10635); assay: Time dependent inhibition of human liver microsome CYP2D6 preincubated for 0.5 hrs in presence or absence of NADPH followed by substrate addition by LC-MS/MS method; type: ADME, microsomes
Cytochrome P450 2D6, sequence (P10635 whole entry): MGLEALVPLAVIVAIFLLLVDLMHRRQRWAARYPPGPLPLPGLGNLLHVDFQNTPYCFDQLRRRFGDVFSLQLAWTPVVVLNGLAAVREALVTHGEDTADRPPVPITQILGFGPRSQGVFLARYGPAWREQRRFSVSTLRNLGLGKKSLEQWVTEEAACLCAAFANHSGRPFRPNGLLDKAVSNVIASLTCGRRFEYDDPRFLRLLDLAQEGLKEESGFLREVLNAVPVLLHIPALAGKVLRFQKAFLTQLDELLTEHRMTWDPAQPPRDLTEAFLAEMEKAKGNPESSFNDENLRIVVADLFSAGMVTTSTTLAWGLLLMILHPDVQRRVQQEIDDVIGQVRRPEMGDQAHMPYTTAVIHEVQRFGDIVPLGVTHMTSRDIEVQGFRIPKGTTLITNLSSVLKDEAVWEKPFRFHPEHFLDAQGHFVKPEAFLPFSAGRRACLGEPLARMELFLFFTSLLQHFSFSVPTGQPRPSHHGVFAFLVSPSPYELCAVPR
In short: (§3)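 Human liver microsomes preincubated 0.5 h with 0.10–50 μM test compound, with or without NADPH, then CYP-specific probe substrate added and incubation continued. Metabolite measured by LC-MS/MS; % activity remaining relative to no-compound control; IC50 fitted by Probit model. For CYP3A4, midazolam 1′-hydroxylation and testosterone 6β-hydroxylation were read separately.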

Mus musculus [9] = organism: Mus musculus; assay: Anticonvulsant activity in C57BL/6 mouse 6 Hz seizure model at 44 mA measured after 1 hr; type: functional
[10] = Neurotoxicity in Kunming mouse assessed as motor impairment rate at 60 mg/kg, po after 1 hr by rotarod test; type: toxicity, organism-based; conditions: in vivo
In short: (§4)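 Male KM mice dosed intragastrically with compound freshly suspended in 0.5% CMC-Na. Rotarod performance scored 1 h after dosing as the fraction of animals showing motor impairment. Fisher's exact test versus vehicle; TD50 from nonlinear dose−response fit.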

Cytochrome P450 2B6 = Cytochrome P450 2B6 (Homo sapiens, UniProt P20813); assay: Time dependent inhibition of human liver microsome CYP2B6 preincubated for 0.5 hrs in presence of NADPH followed by substrate addition by LC-MS/MS method; type: ADME, microsomes; in short: as §3
Cytochrome P450 2B6, sequence (P20813 whole entry): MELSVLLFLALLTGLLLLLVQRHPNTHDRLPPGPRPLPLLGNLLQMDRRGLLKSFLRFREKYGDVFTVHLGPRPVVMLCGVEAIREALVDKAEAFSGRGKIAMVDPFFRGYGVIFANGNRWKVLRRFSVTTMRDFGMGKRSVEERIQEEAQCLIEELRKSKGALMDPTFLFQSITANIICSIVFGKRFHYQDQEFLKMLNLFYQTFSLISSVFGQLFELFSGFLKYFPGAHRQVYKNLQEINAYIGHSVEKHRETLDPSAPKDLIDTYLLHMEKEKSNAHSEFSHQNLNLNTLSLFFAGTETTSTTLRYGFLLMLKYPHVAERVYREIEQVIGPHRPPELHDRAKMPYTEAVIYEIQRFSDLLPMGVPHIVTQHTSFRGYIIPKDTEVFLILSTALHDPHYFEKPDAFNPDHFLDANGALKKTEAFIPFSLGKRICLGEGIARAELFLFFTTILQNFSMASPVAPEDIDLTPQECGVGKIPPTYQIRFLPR

[11] = target: Potassium voltage-gated channel subfamily KQT member 2 (Rattus norvegicus, UniProt O88943); assay: Agonist activity at rat KCNQ2 channel expressed in CHO cells by patch clamp method; type: cell-based
Potassium voltage-gated channel subfamily KQT member 2, sequence (O88943 whole entry, the tested form may be a part): as the sequence (O88943 whole entry, the tested form may be a part) above
In short: (§5)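 Whole-cell patch clamp at room temperature on CHO cells (DMEM/F12, 10% FBS) transiently co-transfected with EGFP and hKCNQ1, rKCNQ2, rKCNQ3 A278T, hKCNQ4 or hKCNQ5; KCNQ2/3 at 1:1 cDNA ratio. Pipette solution 145 mM KCl, 5 mM MgATP, pH 7.3; bath 140 mM NaCl, 5 mM KCl, pH 7.4, under perfusion. V1/2 from Boltzmann fits; I/I0 is current amplitude with versus without compound; n = 4−6.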

[12] = target: Potassium voltage-gated channel subfamily KQT member 2/member 3 (Rattus norvegicus, UniProt O88943+O88944); assay: Agonist activity at rat KCNQ2/3 channel expressed in CHO cells by patch clamp method; type: cell-based; in short: as §5
Potassium voltage-gated channel subfamily KQT member 2/member 3, sequence (O88943 whole entry): as the sequence (O88943 whole entry, the tested form may be a part) above
Potassium voltage-gated channel subfamily KQT member 2/member 3, sequence (O88944 whole entry): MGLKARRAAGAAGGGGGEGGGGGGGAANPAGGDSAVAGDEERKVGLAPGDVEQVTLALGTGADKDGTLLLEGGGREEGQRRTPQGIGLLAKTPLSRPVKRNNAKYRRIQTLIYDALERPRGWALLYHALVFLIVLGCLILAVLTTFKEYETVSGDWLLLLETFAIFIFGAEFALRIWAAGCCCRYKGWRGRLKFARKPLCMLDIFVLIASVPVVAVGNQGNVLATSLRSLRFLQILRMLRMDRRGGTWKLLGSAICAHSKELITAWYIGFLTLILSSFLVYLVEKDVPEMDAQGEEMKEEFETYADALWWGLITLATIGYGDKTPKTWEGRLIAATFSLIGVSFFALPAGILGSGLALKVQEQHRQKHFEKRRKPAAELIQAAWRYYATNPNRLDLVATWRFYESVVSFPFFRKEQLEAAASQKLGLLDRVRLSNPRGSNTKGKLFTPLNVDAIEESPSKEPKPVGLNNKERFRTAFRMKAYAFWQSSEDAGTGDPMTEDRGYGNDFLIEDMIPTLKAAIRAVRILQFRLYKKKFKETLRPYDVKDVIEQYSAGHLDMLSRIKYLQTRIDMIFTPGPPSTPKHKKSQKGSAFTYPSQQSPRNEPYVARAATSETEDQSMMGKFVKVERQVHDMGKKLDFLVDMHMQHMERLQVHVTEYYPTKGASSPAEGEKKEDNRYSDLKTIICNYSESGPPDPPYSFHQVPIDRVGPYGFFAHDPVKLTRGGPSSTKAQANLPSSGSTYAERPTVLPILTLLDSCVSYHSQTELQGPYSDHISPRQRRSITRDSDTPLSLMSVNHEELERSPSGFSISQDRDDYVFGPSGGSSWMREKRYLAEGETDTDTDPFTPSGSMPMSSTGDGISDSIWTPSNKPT

Mus musculus [13] = organism: Mus musculus; assay: Anticonvulsant activity in C57BL/6 mouse 6 Hz seizure model at 32 mA measured after 1 hr; type: functional
[14] = Neurotoxicity in Kunming mouse assessed as motor impairment rate at 150 mg/kg, po after 1 hr by rotarod test; type: toxicity, organism-based; conditions: in vivo; in short: as §4
Mus musculus [15] = organism: Mus musculus; assay: Anticonvulsant activity in MES induced Kunming mouse model of seizure assessed as EC50 in plasma; type: functional, organism-based
In short: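 After the MES test in KM mice (oral dosing in 0.5% CMC-Na, 1 h), animals were killed immediately and plasma and brain concentrations were measured by LC−MS/MS. EC50 from concentration−response curves of protection against plasma concentration, by nonlinear regression.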

Mus musculus [16] = organism: Mus musculus; assay: Anticonvulsant activity in Kunming mouse assessed as reduction in Sc-PTZ induced seizure after 1 hr; type: functional
In short: (§6)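 sc-PTZ test in male KM mice. Compound suspended in 0.5% CMC-Na and given orally 1 h before PTZ (freshly dissolved in normal saline, 100 mg/kg). Protection against clonic seizures scored; ED50 by nonlinear regression.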

[17] = Neurotoxicity in po dosed Kunming mouse assessed as motor impairment after 1 hr by rotarod test; type: toxicity, organism-based; conditions: in vivo; in short: as §4
[18] = target: Potassium voltage-gated channel subfamily KQT member 2/member 3 (Rattus norvegicus) (UniProt O88943+O88944); assay: Agonist activity at rat KCNQ2/3 channel expressed in CHO cells assessed as shift of half voltage of maximal activation at 10 uM by patch clamp method; type: cell-based; conditions: filed as agonist; in short: as §5
Mus musculus [19] = assay: Anticonvulsant activity in pentylenetetrazol induced Kunming mouse model of seizure at 30 mg/kg, po after 1 hr; type: functional; in short: as §6
CHO = assay: Agonist activity at rat KCNQ3 A278T mutant expressed in CHO cells assessed as amplitude change of outward current at 10 uM by patch clamp method; type: cell-based; conditions: filed as agonist; in short: as §5

Compound	ED50 (Mus musculus [2]) [mg/kg]	Activity [4]	ED50 (Mus musculus [5]) [mg/kg]	Activity [8] [mV]	ED50 (Mus musculus [9]) [mg/kg]	Activity [10]	pEC50 [11]	pEC50 [12]	ED50 (Mus musculus [13]) [mg/kg]	pEC50 (Mus musculus [15])	ED50 (Mus musculus [16]) [mg/kg]	also measured
C#CCN(Cc1ccc(F)cc1)c1cc(C)c(NC(=O)OC)c(C)c1	1.9	4.75	1.9	-38.5	29.9	Non-Toxic	7.43	7.48	16.8	7.30	9.8	CLint scaled [1]: 438 mL/min/kg; half-life [3]: 0.592 h; AUC(0-t) at 24 h [6]: 533 ng·h/mL; half-life [7]: 1.72 h; pIC50 (Cytochrome P450 2D6): < 4.30; pIC50 (Cytochrome P450 2B6): 5.24; Activity [14]: 87.5%
CCOC(=O)Nc1ccc(NCc2ccc(F)cc2)cc1N [EZOGABINE]	38.6	1.79	38.6	-33.2	102	Non-Toxic	5.69	5.38	65.9	4.70	> 56	TD50 at 1 h ([17]; Kunming): 188 mg/kg; Activity ([17]; po, 1 h, DDE = dose-dependent effect): Dde; Activity [18]: -34.3 mV; Activity (Mus musculus [19]): 50%; Activity (CHO): 2.46
